The nature of experiment [1]: Cytotoxicity against human primary soft tissue sarcoma cells after overnight incubation by Alamar blue assay. The experiment is classed as functional, cell-based. In outline:
(§1)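 Primary tumor cell cultures that passed histological and cytological screening; thawed at 37 °C, resuspended in maintenance medium, live/dead counted, plated at 1.0 × 10^3 cells/well. Samples added at 1/10 cell suspension volume, overnight at 37 °C. Alamar Blue then added at 1/10 well volume; fluorescence (ex 530, em 590 nm) read at 3 h and 3 days post-dye. Percent inhibition versus untreated and cell-free controls gave IC50.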

The nature of experiment [2]: Cytotoxicity against human high-grade leiomyosarcoma cells after overnight incubation by Alamar blue assay. The format is functional, cell-based. In outline:
as §1

In general, IC50 refers to the concentration that gives 50% inhibition. A low value points to higher potency.

On to `C/C1=C\C(=O)OC[C@]23CCC(CO)=C[C@H]2O[C@@H]2C[C@@H](OC(=O)/C=C\C=C\[C@H]([C@@H](C)O)OCC1)[C@@]3(C)[C@]21CO1`, for which the IC50 was determined as 0.046 pM in experiment [1] and 0.085 pM in experiment [2].

Turning to `CC1=C[C@H]2O[C@@H]3C[C@@H](OC(=O)/C=C/C=C\C(OCCC4=CCOC4=O)C(C)O)[C@](C)([C@@]2(CO)CC1)[C@]31CO1` (stereo partly specified), the IC50 was 0.03 pM in experiment [1] and 0.018 pM in experiment [2].

As to `CC1=C[C@H]2O[C@@H]3C[C@@H](OC(=O)/C=C/C=C\C(OCCC4=CCOC4=O)C(C)O)[C@](C)([C@@]2(COC(=O)/C=C(\C)CCO)CC1)[C@]31CO1` (stereo partly specified) [TRICHOVERRITONE], the IC50 in experiment [1] came out at 0.13 pM; in experiment [2], 0.026 pM.

For the origin of these results see ChEMBL document CHEMBL1148146, “14'-Hydroxymytoxin B and 16-hydroxyroridin E, two new cytotoxic trichothecenes from Myrothecium roridum” (J Nat Prod, 2002).
